Assay results taken from the RNAGym collection of RNA variant scans (doi:10.1126/science.aae0568).
This sample holds only a part of the variants without activity.

B1: tRNA (parent)
chain: GUUCCGUUGGCGUAAUGGUAACGCGUCUCCCUCCUAAGGAGAAGACUGCGGGUUCGAGUCCCGUACGGAACG

Variants of: B1
Assay: yeast fitness relative to wild type (ratio to wild type); higher = fitter; tRNA-Arg(CCU), competitive growth, 37 C, YPD
Summary of the method: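 For this measurement, the tRNA-Arg(CCU) gene was varied by chemical synthesis at a 3% per-site mutation rate across 69 sites, and each variant was placed at the native genomic locus in Saccharomyces cerevisiae. The pooled strains went through a 24-hour competition in YPD at 37°C in six parallel replicates, with amplicons from start and end populations read by 100-nucleotide paired-end sequencing. Darwinian fitness relative to wild type followed from the change in each genotype's frequency. Genotypes needed ≥ 100 starting reads, and estimates < 0.5 were set to 0.5.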

Variant	yeast fitness
A42U C46U A57U	0.538
G44C A45G	0.958
A43U G51C A57C C60G G67A	0.663
A43U C55A A65U A70G	0.56
G41A C55U U59A A70U	≤ 0.5
A42G U47G G68U	≤ 0.5
G44A A57U C66U	0.547
G41C G48C A69U	0.558
A45C U47C U64C A65C	0.725
A45G C46U G51C G67C	≤ 0.5
G41C A42U U64C G68C	≤ 0.5
A40U U47A	0.856
A45U G48A C66G	≤ 0.5
G44A A57G	0.688
A43G G68A	0.873
G44A C46U A69C	0.996
A43C C46A G48C G63A	0.62
G41A G67U G68C	0.507
A42G U47G G50C	0.608
A43U G56C	0.702
G41C A65C A70U	0.641
A42U C46U	0.97
A45G U47C G48C U59A	0.576
A43U C55A A65U	0.515

Variant	yeast fitness
A42G G50A	0.842
G44C G50C A57G A65C	0.561
C46G G48A	0.998
A45G U53G C66U A69U	≤ 0.5
A43U C46A A65C	0.688
A40U G67U	0.797
G41A C49U G63A	0.678
A43C G44C C55G C62U C66U	≤ 0.5
A43C A70G	1.05
G41A C60A C61U A69U	≤ 0.5
A45U C61A G67A	≤ 0.5
A42G U47C C62A C66U	≤ 0.5
A43C U53A	0.662
A42G A45C G48C	≤ 0.5
G41C C62G	0.597
A45C G68C	0.839
A45G C62G	0.832
A45G C62A	0.8
A42U C55U A69C	0.511
A45C G50A C62U	0.868
G41C A42G A70G	0.593
A43U U59C	1.02
G41A A43U G51C	≤ 0.5
G44C C62U C66G	≤ 0.5

Variant	yeast fitness
G44A C49G A70U	≤ 0.5
A42C G56A	1.01
C46G U53A	0.75
A43C A69C	1.04
A43C A69U	1.12
A40U U53A	0.774
A40U U53G	0.638
G41C G52C A65U	≤ 0.5
A45G G58A A65U	0.741
A45U A57U	0.744
A42U A57U	0.682
C46A U54C	0.888
A42C U53A U54C U64A	≤ 0.5
A42C U54A	0.567
A42C U54C	0.796
A42U G52A G67U	0.783
A43C C62G	0.76
A43C G67C	0.867
A43C G67A	0.685
A42G G56U	0.565
A45G C66A	0.581
G41C G48A	0.981
A45G A57U	0.751
A45U C66U	0.979

Variant	yeast fitness
A45U C66A	0.649
A43G A57G	0.924
A43C G56A	0.949
G44C A69C	0.85
G44C A69U	0.895
A43C C62A A69C	0.633
G41A U53G U64A	≤ 0.5
C46A C60U	0.83
A45U A65C G68A	0.567
G41C A42G G51A A69C	≤ 0.5
A45U U47C	0.995
A45U U47A	0.786
A45C G63A A69U	0.793
A43G G51A A69C	≤ 0.5
A45U A69U	1.05
A45U A69C	1.04
A45G C55A G58C	0.537
A42U C49U	0.975
C46U G48C C62U	1.03
C46U C55G	0.65
C46U C55U	0.823
A42U C60U A70G	0.703
A43C G48A G58C	0.689
A45C G56A	0.977

Variant	yeast fitness
A45C G56C	0.64
A45G G58A	1.04
A43U C62A A65U C66U	≤ 0.5
G41A G52C C61U C62U	≤ 0.5
A42G A43U C46U C62U	0.551
A43G G50C	0.728
A45G G51A	0.716
C46G G51A G52A	0.566
A45G G50A	0.857
A43C A45U C61A C62U C66U	≤ 0.5
G41C C46G U59C C60U	≤ 0.5
A43C C49U	0.964
A43U C49G C55G	0.988
A45U A70C	0.987
G41A A43C C49G A57G	≤ 0.5
A42G C62A	0.786
G41A A65C	0.67
A42G A57C	0.7
A42G C46U A65C	0.665
A42U C66G	0.712
C46U A65U A69U	0.737
A45U A57G U59C	0.597
A43C G56A C61A	0.525
G44C U47C G58A	0.766

Variant	yeast fitness
A42G C61G C66U	≤ 0.5
A42G G63A	0.684
A45C U54A C66U	≤ 0.5
G44C C49G U64A	≤ 0.5
A43U U54A	0.683
A43U U54C	0.92
A42C C62A	0.719
A42C C62U	0.829
A43U G56A C66G	0.553
A42C U59A A69U	0.528
A43U C49G A69C	0.512
A42G A65C A69C A70G	0.577
A42U A43G G48C U53A A70C	0.525
A43U A65G	1.01
G41A C49A C62U G68C	≤ 0.5
G41A C55A	0.661
A45U C46A G51U	≤ 0.5
C46G C55U	0.769
A45U C49G	0.872
G41A C60G	0.646
A45C C62U	0.842
G41C C46U	1.03
G41A C49U G51C C61U	≤ 0.5
C46U G52C A57U	≤ 0.5

Variant	yeast fitness
C46U C49A C55U	0.678
A45U C55G	0.528
A45U C55A	0.566
G41A G58A	1
A43G U53C C55U	0.561
G44A G50C A70G	0.537
A43U G50A G52U A69C	≤ 0.5
A40U U59C G68A	0.569
A42U C55G	0.616
G44C A70U	0.959
G44C A70C	0.927
G44A A45G G51C	≤ 0.5
A43U G56C C61A	≤ 0.5
G44C A65U	0.873
A43G G58C	0.855
A42G C49U	0.801
G41A G50C	0.676
A42U C62A U64G C66G	≤ 0.5
C46G U54G	0.527
C46G U54A	0.702
G44U G58A	0.946
A45U A65C	0.801
A43G C60U C62U C66U A70C	≤ 0.5
A43C G58A	0.944

Variant	yeast fitness
G44A U47C	0.979
A42U G44A	1.01
G41C A43U G68U	≤ 0.5
G44C C60U A70G	≤ 0.5
C46A C61U	0.901
C46U A65C	0.997
C46U G51A	1.02
A45G C55U G67A	0.656
A42C C61G A65U	0.539
C46A G67C	0.896
A43G G56A C66U G68U	0.557
A45U C62G G63C	≤ 0.5
A42G C62A C66U	0.614
A45G A70C	0.989
A42U U47C C62U	0.628
A42C G50A C61G	0.793
G44C G48A G58A	0.881
A43G U47C A65U	0.668
A45C G67U	0.874
A45C G67C	0.639
G44A G58C C66U	0.667
C46U C66U	1.02
A42G U64A	0.724
A42G U64C	0.904

Variant	yeast fitness
C46A G50A	0.925
A42U A45U A69U	0.707
C46A C62U A69U	0.735
A42C G48A G50A C61G	0.553
G41C C66A	0.621
A42C G58A	0.951
A42U A43C	0.994
G44C C46U C62G	0.787
A45G U47C C62A A65U C66A	≤ 0.5
C46G G48A G52A	0.913
A43C G63U	0.638
A42G G68C	0.798
A45U U64A	0.708
A42C A57U C66U	≤ 0.5
G41C C61G	0.793
A45C G50C	0.604
G44C C49U U64G G67A	0.512
G41A G52A A69C	0.53
A43G C66U	0.887
A43G C66G	0.699
A42U U53C	0.732
A43C A45G G58C	0.685
A43U G51A	1
A43G C60G	0.734

Variant	yeast fitness
A43U G51C C61G	0.593
A42U A43G G48C U53A A69C	0.589
A40U U54A C60G G67C	0.599
A43U U47C C55G	≤ 0.5
A43U U47C C55A	≤ 0.5
G41A G52U U64A G68A	0.622
G41C U54A	0.667
A43C U64C A70C	0.989
A42G G48A	0.863
C46G G58A	0.989
C46G U54C A69C	0.601
A43C C49G A57G	0.591
G41A C66A	0.687
G41A C66U	0.685
A45C C46U	1.02
A42U C61G A65C C66G	0.89
A43U G56A A57G	0.691
G44A G56C	0.585
G44C C60A	0.572
A40U U64C	1.08
A42U A65C	0.81
A43C G44A U59A	0.593
G41A A42G A70U	≤ 0.5
G44A C60U C62G	0.596

Variant	yeast fitness
G44C C46G C55U	≤ 0.5
G44A C49G A65U	0.547
G41A G48C G67C	≤ 0.5
A42C U47C G58C	0.644
A43C C61G	0.66
A42U A43U C62A A65U A69G	0.567
A40U U54C C60A	≤ 0.5
A42G C46G C49U	0.744
A42C A45C G48A A70G	0.632
A45G C46U G51C	≤ 0.5
A42C G48C A70U	0.666
C46U G50A C66G	≤ 0.5
C46A U47G G50A	0.544
G41C A43C	0.731
G44C C49G U59A	≤ 0.5
A43C G68U	0.868
G44C G58C	0.919
G44C G58A	1.02
G41C G63C A65U	≤ 0.5
C46U G48C	0.951
C46U C60G C62G	≤ 0.5
C46U C66G G67U	≤ 0.5
G41C A42G G51A	0.538
A45G U47G	0.756

Variant	yeast fitness
C46A A70U	1.04
C46U G50C	0.819
C46U G58A C62U	0.665
A42C A43U G67C	≤ 0.5
C46U C60U A65C	0.589
A45C C60G	0.603
G41A C61U	0.786
A42U A43G G67A	0.574
A40U G58U	0.768
A45C A65G C66U	0.679
A42U G56A G63C	≤ 0.5
A42G A57U G67C	≤ 0.5
G44A G68A	0.802
A42G C55U	0.688
A42U G52C	0.694
A43C U64G	0.618
A43C C66U	0.948
A45C G48A A70U	0.654
A45G U59C	1.03
G41C G56C	0.557
A43U G63C A70U	0.54
A42G G44C C60G	0.606
A45U G52A A70U	0.574
A43U C66A	0.619

Variant	yeast fitness
A43U G50C A65C	0.556
A45U C49G A70U	0.63
C46G C62A	0.873
C46G C49A C61U	0.597
A42C A45C G48A A65G	0.671
G44C U54C C60A	≤ 0.5
A43C C46U	1.03
A45C C55U	0.692
A42C U53A G68C	≤ 0.5
A42G C49G C61G	≤ 0.5
A45U G56C G58A A65U	0.5
A42G C46A	0.908
A42G C46G	0.886
G41A A65G G67A	0.635
A45G G51A U59C	≤ 0.5
G41A G48C	0.772
C46A G58C	0.874
A45G C55U G67A A69G	≤ 0.5
A43C C49A A65C	≤ 0.5
A43U G44A C46A	0.654
C46U G51C U64A	≤ 0.5
C46U G56A G67A	0.686
A42U A57U C61U	≤ 0.5
A40U U59A	0.678

Variant	yeast fitness
A43U C61A	0.764
C46G U54C C62A	≤ 0.5
A43C U47A	0.732
A45G G50A U54C	≤ 0.5
C46G A57G	0.987
A45U G50A U64C	0.72
A45C A70U	0.862
A45C C55U A69C	≤ 0.5
C46A C61U A69G	≤ 0.5
A45G C55U A65G	0.544
A45G C55U A65C	≤ 0.5
A42U G44C U54A C66U G67A	≤ 0.5
A42G A65G	0.735
A42G G51A C60A	≤ 0.5
A42G C46U A57C	≤ 0.5
G41C A65C	0.794
A42U G63A A65G	0.572
A45C A65C	0.683
A43G A45G A70G	0.532
A45G C61U	1.03
A45U G63C	0.542
A45U U54C	0.886
